≈ marks a conversion by molar mass, not a printed value.
How the values were obtained:
Stromelysin-1 = Stromelysin-1 (Homo sapiens, UniProt P08254); assay: Inhibition of MMP3
How it was run: (§1)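 Catalytic-domain enzyme; 1 µM stock activated with APMA (1 mM, 1 h at 37 °C for MMP-2; 2 mM, 3 h at 37 °C for MMP-3), then diluted to 10 nM in Tris–HCl buffer. Assay used 0.1 nM enzyme and 5 µM fluorogenic substrate Mca-Arg-Pro-Lys-Tyr-Ala-Nva-Trp-Met-Lys(Dnp)-NH2. Inhibitor (≤1% DMSO) preincubated with enzyme 15 min at 37 °C. After substrate, 1 h at 37 °C; fluorescence read at ex 328/em 393 nm. IC50 taken from concentration–response curves as the geometric mean of ≥3 experiments.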

[1] = target: 72 kDa type IV collagenase (Homo sapiens, UniProt P08253); assay: Inhibition of MMP2; how it was run: as §1
Collagenase 3 = Collagenase 3 (Homo sapiens, UniProt P45452); assay: Inhibition of MMP13
[2] = target: Matrix metalloproteinase-14 (Homo sapiens, UniProt P50281); assay: Inhibition of MMP14
Interstitial collagenase = target: T1, Interstitial collagenase (Homo sapiens, UniProt P03956); assay: Inhibition of MMP1
T1 sequence (P03956 whole entry): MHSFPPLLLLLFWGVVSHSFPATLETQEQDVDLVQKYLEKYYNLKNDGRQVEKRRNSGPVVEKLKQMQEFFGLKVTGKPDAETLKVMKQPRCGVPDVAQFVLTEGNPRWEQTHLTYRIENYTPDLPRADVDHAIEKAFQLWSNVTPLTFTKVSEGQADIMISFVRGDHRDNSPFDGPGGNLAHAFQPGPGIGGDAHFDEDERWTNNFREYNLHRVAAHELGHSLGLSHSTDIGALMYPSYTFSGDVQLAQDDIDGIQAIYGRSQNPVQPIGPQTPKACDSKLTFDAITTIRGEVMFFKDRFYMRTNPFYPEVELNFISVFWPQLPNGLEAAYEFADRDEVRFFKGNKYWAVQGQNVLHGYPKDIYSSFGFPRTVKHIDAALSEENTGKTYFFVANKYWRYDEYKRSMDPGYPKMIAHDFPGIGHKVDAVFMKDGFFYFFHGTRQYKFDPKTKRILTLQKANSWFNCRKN

[3] = target: Matrix metalloproteinase-9 (Homo sapiens, UniProt P14780); assay: Inhibition of MMP9
[4] = Selectivity for MMP3 over MMP2
[5] = Aqueous solubility of the compound; type: physicochemical
How it was run: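 Solubility in aqueous media determined across pH 1, 5, 7, 9 and 11.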

Chain of Matrix metalloproteinase-9 (P14780 whole entry): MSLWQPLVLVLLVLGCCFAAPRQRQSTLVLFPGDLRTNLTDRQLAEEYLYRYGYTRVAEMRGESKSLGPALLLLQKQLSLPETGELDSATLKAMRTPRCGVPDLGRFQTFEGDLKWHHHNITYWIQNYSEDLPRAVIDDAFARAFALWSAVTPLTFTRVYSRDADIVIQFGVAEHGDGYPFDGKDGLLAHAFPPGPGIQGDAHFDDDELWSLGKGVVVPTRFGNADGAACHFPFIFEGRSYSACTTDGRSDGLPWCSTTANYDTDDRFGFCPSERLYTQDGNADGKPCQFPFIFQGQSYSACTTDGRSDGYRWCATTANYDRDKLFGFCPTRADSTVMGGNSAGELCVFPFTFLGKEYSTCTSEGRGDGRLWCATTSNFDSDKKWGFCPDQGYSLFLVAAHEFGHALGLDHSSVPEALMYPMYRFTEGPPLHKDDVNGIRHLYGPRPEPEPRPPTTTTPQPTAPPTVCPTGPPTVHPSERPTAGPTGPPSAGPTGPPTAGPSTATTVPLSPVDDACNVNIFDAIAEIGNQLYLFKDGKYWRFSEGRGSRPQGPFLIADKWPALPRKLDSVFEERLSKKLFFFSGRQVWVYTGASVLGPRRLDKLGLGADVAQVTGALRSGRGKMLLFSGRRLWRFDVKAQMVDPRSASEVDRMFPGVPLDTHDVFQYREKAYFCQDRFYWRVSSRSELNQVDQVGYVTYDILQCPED
Chain of Stromelysin-1 (P08254 whole entry): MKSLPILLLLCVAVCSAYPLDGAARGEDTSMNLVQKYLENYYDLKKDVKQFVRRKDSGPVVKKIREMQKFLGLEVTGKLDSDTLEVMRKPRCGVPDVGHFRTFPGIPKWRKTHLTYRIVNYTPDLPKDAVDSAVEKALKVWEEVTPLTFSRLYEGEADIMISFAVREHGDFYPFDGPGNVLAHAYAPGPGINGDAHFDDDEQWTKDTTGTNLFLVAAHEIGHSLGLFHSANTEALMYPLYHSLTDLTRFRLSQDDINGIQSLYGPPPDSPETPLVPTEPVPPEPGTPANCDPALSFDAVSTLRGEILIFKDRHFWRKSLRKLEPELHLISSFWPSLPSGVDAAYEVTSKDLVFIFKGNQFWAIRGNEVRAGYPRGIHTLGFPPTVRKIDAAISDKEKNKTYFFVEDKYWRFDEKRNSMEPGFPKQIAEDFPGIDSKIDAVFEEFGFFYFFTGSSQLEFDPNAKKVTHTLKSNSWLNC
Chain of 72 kDa type IV collagenase (P08253 whole entry): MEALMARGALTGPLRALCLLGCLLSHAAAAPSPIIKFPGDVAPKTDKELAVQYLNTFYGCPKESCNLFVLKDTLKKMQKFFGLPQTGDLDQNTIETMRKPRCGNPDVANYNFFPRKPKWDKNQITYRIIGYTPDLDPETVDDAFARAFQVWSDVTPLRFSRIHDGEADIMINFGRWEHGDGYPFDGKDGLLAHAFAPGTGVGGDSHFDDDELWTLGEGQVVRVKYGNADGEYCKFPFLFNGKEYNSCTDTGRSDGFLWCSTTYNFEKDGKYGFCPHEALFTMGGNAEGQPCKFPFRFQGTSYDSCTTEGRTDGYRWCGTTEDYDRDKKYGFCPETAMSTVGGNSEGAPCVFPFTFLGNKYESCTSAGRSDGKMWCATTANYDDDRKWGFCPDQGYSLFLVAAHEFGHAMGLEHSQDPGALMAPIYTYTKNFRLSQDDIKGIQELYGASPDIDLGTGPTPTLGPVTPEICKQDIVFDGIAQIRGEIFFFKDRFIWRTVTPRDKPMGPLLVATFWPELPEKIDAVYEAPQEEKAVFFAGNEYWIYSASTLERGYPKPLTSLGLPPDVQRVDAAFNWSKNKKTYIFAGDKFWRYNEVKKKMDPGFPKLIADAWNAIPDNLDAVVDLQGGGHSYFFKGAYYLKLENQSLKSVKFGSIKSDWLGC

| SMILES | IC50 (Stromelysin-1) [nM] | IC50 [1] [nM] | other results |
| --- | --- | --- | --- |
| Cc1cc(C2=CCN(S(=O)(=O)CC(=O)NO)CC2)ccc1-c1cccc(OC(F)(F)F)c1 | 51 | 173 | – |
| COC[C@@H](NC(=O)[C@@H](NC(=O)[C@H](CCCc1ccc(-c2ccccc2)c(C)c1)CC(=O)O)C(C)(C)C)c1ccccc1 | 23 | – | IC50 (Collagenase 3): 2300 nM; IC50 [2]: 66900 nM; IC50 (Interstitial collagenase): > 100000 nM; IC50 [3]: 30400 nM |
| CN(Cc1ccc(-c2ccccc2)cc1)S(=O)(=O)CC(=O)NO | 378 | – | Selectivity ratio [4]: < 2 |
| CCOc1cccc(-c2ccc(C3=CCN(S(=O)(=O)CC(=O)NO)CC3)cc2C)c1 | 4 | 998 | solubility [5]: < 1 µg/mL |
| Cc1cccc(-c2ccc(C3=CCN(S(=O)(=O)CC(=O)NO)CC3)cc2C)c1 | 4 | 776 | – |
| O=C(CS(=O)(=O)N1CCC(c2ccc(Oc3ccccc3)cc2)CC1)NO | 205 | – | Selectivity ratio [4]: < 2 |
| CN(CCCc1ccc(-c2ccccc2)cc1)S(=O)(=O)CC(=O)NO | 174 | – | Selectivity ratio [4]: < 2 |
| O=C(CS(=O)(=O)N1CC(Oc2ccc(-c3ccccc3)cc2)C1)NO | 84 | – | Selectivity ratio [4]: < 2 |
| CCc1cc(C2=CCN(S(=O)(=O)CC(=O)NO)CC2)ccc1-c1ccccc1 | 420 | 4380 | – |
| O=C(CS(=O)(=O)N1CC=C(c2ccc(-c3ccccc3)cc2)CC1)NO | 6 | 9 | Selectivity ratio [4]: < 2 |
| O=C(CS(=O)(=O)N1CC=C(c2ccc(-c3ccccc3)c(C(F)(F)F)c2)CC1)NO | 960 | 3080 | – |
| O=C(CS(=O)(=O)N1CCC(c2ccc(-c3ccccc3)cc2)CC1)NO | – | – | Selectivity ratio [4]: < 2 |
| CN(CCc1ccc(-c2ccccc2)cc1)S(=O)(=O)CC(=O)NO | 164 | – | Selectivity ratio [4]: < 2 |
| CCc1cccc(-c2ccc(C3=CCN(S(=O)(=O)CC(=O)NO)CC3)cc2C)c1 | 31 | 1210 | – |
| Cc1cc(C2=CCN(S(=O)(=O)CC(=O)NO)CC2)ccc1-c1ccccc1 | – | 320 | – |
| O=C(CS(=O)(=O)N1CC=C(c2ccc(-c3ccccc3)c(Cl)c2)CC1)NO | 55 | 620 | – |
| COc1cccc(-c2ccc(C3=CCN(S(=O)(=O)CC(=O)NO)CC3)cc2C)c1 | 5 | 222 | – |
| O=C(CS(=O)(=O)N1CC(c2ccc(-c3ccccc3)cc2)C1)NO | 161 | – | Selectivity ratio [4]: < 2 |

Continued, in another order:

| IC50 (Stromelysin-1) [nM] | IC50 [1] [nM] | SMILES | other results |
| --- | --- | --- | --- |
| 2 | 457 | CCOc1cccc(-c2ccc(C3CCN(S(=O)(=O)C(C)(C)C(=O)NO)CC3)cc2C)c1 | – |
| 1 | 534 | Cc1cc(C2CCN(S(=O)(=O)C(C)(C)C(=O)NO)CC2)ccc1-c1cccc(OCCN(C)C)c1 | – |
| 3 | 196 | COCc1cccc(-c2ccc(C3=CCN(S(=O)(=O)CC(=O)NO)CC3)cc2C)c1 | – |
| 0.3 | 196 | CNCCOc1cccc(-c2ccc(C3CCN(S(=O)(=O)C(C)(C)C(=O)NO)CC3)cc2C)c1 | – |
| 3 | 17 | O=C(CS(=O)(=O)N1CC=C(c2ccc(-c3ccccc3)c(F)c2)CC1)NO | – |
| 1 | 262 | Cc1cc(C2CCN(S(=O)(=O)C(C)(C)C(=O)NO)CC2)ccc1-c1cccc(OCCO)c1 | IC50 [2]: 1710 nM; solubility [5]: 1 µg/mL (≈ 2.1 µM); IC50 (Interstitial collagenase): 3230 nM; IC50 [3]: 406 nM |
| 0.4 | 188 | Cc1cc(C2CCN(S(=O)(=O)C(C)(C)C(=O)NO)CC2)ccc1-c1cccc(OCCN)c1 | – |
| 3 | 853 | COCCOc1cccc(-c2ccc(C3CCN(S(=O)(=O)C(C)(C)C(=O)NO)CC3)cc2C)c1 | – |
| 1 | 529 | Cc1cc(C2CCN(S(=O)(=O)C(C)(C)C(=O)NO)CC2)ccc1-c1cccc(OCCO)n1 | IC50 [2]: 20100 nM; solubility [5]: 1 µg/mL (≈ 2.09 µM); IC50 (Interstitial collagenase): 14000 nM; IC50 [3]: 2420 nM |

Source: ChEMBL document CHEMBL1141365, “A novel series of highly selective inhibitors of MMP-3” (Bioorg Med Chem Lett, 2007)
